Shown are actives, neighbours in structure and some others; about 4% of the full set was active somewhere.
Granule exo inh = LAMP-1 surface exposure blockers, TALL-104 cells – cell-based, flow cytometry, MLPCN library, primary screen; inhibition, % at 10 µM; TALL-104 LAMP-1 surface exposure; cells stimulated with thapsigargin and PMA; hit rate 0.66% among 360,000;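 active = inhibition above about 55%, limit read from the data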
UPR CHOP act = activators of apoptotic CHOP UPR arm, primary screen, cell-based, CHO-CHOP luciferase reporter, luminescence, uHTS. UPR activation; percent of tunicamycin response over DMSO baseline. activation, % at 10 µM. hit rate 0.34% among 330,000. AID 449763, 2010;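 active = at 10 µM dose, activation of 40% or more, normalized to positive control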;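 also: 100% = tunicamycin at 10 µg/mL and 0% = DMSO alone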
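System: CHO-CHOP luciferase reporter cell line | Buffer or medium: F12 medium containing 10% fetal bovine serum | Doses: One dose, 10 µM in 0.5% DMSO | Times: 6 h compound exposure at 37 °C after overnight seeding | Signal: Luciferase luminescence | Read-out: % activation vs tunicamycin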
ABHD5-PLIN5 inh = ABHD5-PLIN5 interaction inhibitors, primary screen, cell lysate, split luciferase complementation, luminescence | AID 602281, 2012 | hit rate 0.78% among 360,000 | Perilipin-5 (Homo sapiens) + 1-acylglycerol-3-phosphate O-acyltransferase ABHD5 (Homo … | Split G. princeps luciferase complementation, 4 h | inhibition, % at 4 µM;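 active = inhibition above the mean inhibition across every tested compound plus 3 SD, cut at about 22% in these data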;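 also: 0% = DMSO only wells and the 100% control is not disclosed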
Target sequence (Q00G26 whole entry, looked up): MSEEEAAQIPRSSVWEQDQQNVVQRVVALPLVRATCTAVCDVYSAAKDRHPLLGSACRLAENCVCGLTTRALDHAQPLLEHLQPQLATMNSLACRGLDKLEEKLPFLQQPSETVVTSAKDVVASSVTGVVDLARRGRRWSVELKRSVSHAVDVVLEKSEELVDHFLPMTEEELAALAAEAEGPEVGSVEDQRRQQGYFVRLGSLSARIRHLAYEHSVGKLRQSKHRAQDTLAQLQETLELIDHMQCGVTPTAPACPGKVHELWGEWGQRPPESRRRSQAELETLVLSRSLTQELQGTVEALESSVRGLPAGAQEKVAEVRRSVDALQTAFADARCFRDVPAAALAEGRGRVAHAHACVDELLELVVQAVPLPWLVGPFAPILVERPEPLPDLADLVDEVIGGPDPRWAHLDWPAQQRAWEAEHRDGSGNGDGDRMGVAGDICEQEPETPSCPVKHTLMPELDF
Target sequence (Q8WTS1 whole entry, looked up): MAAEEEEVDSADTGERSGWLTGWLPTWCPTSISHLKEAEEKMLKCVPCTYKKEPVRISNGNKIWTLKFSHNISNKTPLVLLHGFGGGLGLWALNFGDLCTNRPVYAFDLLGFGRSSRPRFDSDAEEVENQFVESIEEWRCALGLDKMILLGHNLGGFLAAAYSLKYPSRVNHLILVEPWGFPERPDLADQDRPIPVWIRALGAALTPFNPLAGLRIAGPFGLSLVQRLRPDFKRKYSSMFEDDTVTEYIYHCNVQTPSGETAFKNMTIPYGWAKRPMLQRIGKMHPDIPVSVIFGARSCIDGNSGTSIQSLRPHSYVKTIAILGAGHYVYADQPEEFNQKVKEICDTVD
Mdm2 MdmX PPI = inhibitors of human Mdm2-MdmX association, primary screen, cell-based, luminescence, split luciferase, SaOS-2, uHTS | SaOS-2 split-luciferase Mdm2/MdmX complementation | AID 485346, 2010 | inhibition, % at 8 µM | Protein Mdm4 (Homo sapiens) + E3 ubiquitin-protein ligase Mdm2 (Homo sapiens), … | hit rate 3% among 330,000;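 active = inhibition of at least 50% at 8 µM in the primary screen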
XBP1 UPR activ = activators of adaptive XBP1 UPR arm, primary screen, cell-based, CHO-XBP1 luciferase reporter, luminescence, uHTS | activation, % at 20 µM | hit rate 0.33% among 330,000 | IRE1-XBP1 UPR activation; percent of tunicamycin response, DMSO as zero | AID 463104, 2010;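 active = versus positive control, 20 µM dose yields 30% or more activation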;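 also: 100% = tunicamycin at 10 µg/mL and 0% = DMSO only wells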
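Test system: CHO-XBP1 luciferase reporter cells | Buffer or medium: Serum-containing F12 medium, 10% FBS | Schedule: 6 h compound exposure at 37 °C, 5% CO2 | Detection: Steady-Glo luciferase glow luminescence, 10 min after reagent addition | Read-out basis: Activation, % of tunicamycin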
Mdm2-MdmX conf = Mdm2-MdmX complex disruptors, retested hits, confirmation, luminescence, single concentration. Mdm2-MdmX binding, luminescent assay. inhibition, % at 8 µM. shares compounds with Mdm2 MdmX PPI. AID 489028, 2010. hit rate 55% among 10,000; in the data active = inhibition above about 40%
FLuc counter = full-length luciferase signal inhibition, confirmation, counter-screen for Mdm2/MdmX interaction inhibitor project, cell-based, single concentration, SaOS-2; hit rate 77% among 6,200; shares compounds with Mdm2 MdmX PPI; AID 504607, 2011; SaOS-2 full-length luciferase counterscreen, luminescence; inhibition, % at 8 µM;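 active = mean inhibition at 8 µM reaching about 37%, which flags the compound as non-specific, limit read from the data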;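 also: p53-null SaOS-2 cells with luciferase driven by a doxycycline-inducible promoter; compound on cells about two nights before reading with doxycycline added after day one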
An asterisk follows results filed as active; x = no result shown.

SMILES	Granule exo inh	UPR CHOP act	ABHD5-PLIN5 inh	Mdm2 MdmX PPI	XBP1 UPR activ	Mdm2-MdmX conf	FLuc counter
Cc1ccccc1N1C(S)=C(C#N)C(=O)NC1c1cccs1 (stereo not given)	18	0	-3	18	-2	x	x
COc1ccc(C(=O)n2cnc3ccccc32)cc1Br	4	-2	5	-2	0	x	x
Fc1ccc(-c2csc3ncnc(N4CCc5ccccc5C4)c23)cc1	11	3	-7	51*	5	27	x
CCn1c(=N)n(CC(=O)c2ccc(Cl)c(Cl)c2)c2ccccc21	37	15	-3	-70	1	x	x
CCOC(=O)C1CCN(Cc2ccc(OC)c(C)c2OC)CC1	-5	-1	4	-22	2	x	x
Cn1c(=O)cc(OCC(=O)NC2CCCCC2)c2ccccc21	-1	-1	1	-20	2	x	x
COCCn1c(SCC(=O)Nc2cc(C)on2)nc2cc(Cl)ccc2c1=O	9	2	-2	64*	1	6	x
COc1ccc(C=C(c2nc3ccccc3s2)c2nc3ccccc3s2)cc1O	-2	3	-9	58*	0	45*	63*
COc1ccc(C2=Nn3c(nnc3-c3cccnc3)SC2)cc1OC	4	1	-3	51*	15	22	x
CCOC(=O)Cn1c(=N)n(CCOc2ccc(OC)cc2)c2ccccc21	1	-1	3	16	-1	x	x
C=CCCc1ccc(C#N)c(SCc2c(C(=O)OCC)c3cc(OC(C)=O)c(Br)cc3n2C)n1	10	6	1	66*	-3	89*	21
COc1ccc(-c2cc(C(=O)NCc3cccnc3)no2)cc1	-1	2	0	1	2	x	x
CN1CCN(S(=O)(=O)c2ccc3ccccc3c2)CC1	-1	0	7	-2	-1	x	x
COc1cc(OC)cc(-c2c(-c3cccs3)c3cc(-c4ccc(C(N)=O)cc4)ccc3n2C)c1	-1	3	-9	86*	9	-16	x
COc1ccccc1NC(=O)c1ccc(C(=O)Nc2ccccc2OC)nc1	0	2	-1	26	-4	x	x
CN1C(=O)NC(c2ccccc2)(C(F)(F)F)S/C1=C(/C#N)c1nnc(N2CCOCC2)n1-c1ccccc1 (stereo not given)	22	0	6	50*	-1	18	x
Cc1ccc(C(=O)O/N=C(\N)Cc2ccc([N+](=O)[O-])cc2)c(Cl)c1	3	3	-4	90*	4	60*	43*
CCS(=O)(=O)C1=NN2C(=N)/C(=C\c3ccc(OC(=O)c4ccco4)c(OC)c3)C(=O)N=C2S1	8	0	0	16	1	x	x
CN1CCN(CC/C=C2/c3ccccc3Sc3ccc(S(=O)(=O)N(C)C)cc32)CC1	-1	5	16	67*	-3	27	x
Clc1cccc(OCCN2CCN(CCOc3cccc(Cl)c3)CC2)c1	53	-2	23*	69*	2	35	x
COC(=O)[C@@]12CCCCN1[C@H](c1ccc(-c3ccc(F)cc3)cc1)[C@H]1C(=O)N(C)C(=O)[C@H]12	-3	-1	4	64*	-1	46*	48*
O=S(=O)(c1cccc(Br)c1)N1CCN(c2ccnc3cc(Cl)ccc23)CC1	-5	0	1	30	-4	x	x
Fc1cccc(Nc2c3c(nc4ccccc24)CCC3)c1	48	-2	8	30	-1	x	x
COc1cc(OC)c(OC)cc1/C=N/Nc1nc2ccccc2[nH]1	18	2	5	24	5	x	x
Cc1nn(-c2ccccn2)c2c1-c1nc(N)ncc1CC2	-2	1	2	23	6	x	x
SMILES	Granule exo inh	UPR CHOP act	ABHD5-PLIN5 inh	Mdm2 MdmX PPI	XBP1 UPR activ	Mdm2-MdmX conf	FLuc counter
COc1ccc(CN2C(=NC(=O)c3ccccc3)SC3CS(=O)(=O)CC32)cc1 (stereo not given)	3	-1	0	50*	-6	5	x
Cc1cc(C)c(NS(=O)(=O)c2ccc(NC(=O)c3cccs3)cc2)c(C)c1	-5	1	-3	21	-1	x	x
COc1ccc(/C=N/Nc2cc(N3CCOCC3)ncn2)c(OC)c1	-1	-1	5	28	5	x	x
Cc1nnc(C)n1/N=C/c1c(O)ccc2ccccc12	2	-2	3	-7	-4	x	x
COc1cc(OC)cc(-c2c(-c3ccc(F)cc3)c3cc(-c4ccc(OC)nc4)ccc3n2C)c1	17	0	6	52*	5	9	x
O=c1ccc2ccc(Oc3ccc([N+](=O)[O-])cc3[N+](=O)[O-])cc2o1	x	-1	x	58*	2	60*	72*
CC1CCCCN1C(=O)c1cc(-c2ccc3c(c2)OCO3)on1 (stereo not given)	-2	4	-2	-114	-7	x	x
O=C(CN1C(=O)c2ccccc2C1=O)N1CCN(c2ccccn2)CC1	-1	0	6	0	2	x	x
CC(C)NCC(O)Cn1c2c(c3ccccc31)CCc1c-2cnn1-c1ccccc1 (stereo not given)	9	2	19	98*	12	74*	12
Fc1ccc(C2CC(c3ccco3)=NN2c2ccccc2)cc1 (stereo not given)	12	0	-8	-27	1	x	x
CN1CCN(CCNC(=O)c2cn(Cc3ccccc3F)nn2)CC1	-2	0	10	-17	0	x	x
CN(C(=O)COc1ccccc1C(=O)NCCOc1ccccc1)c1ccccc1	67*	-6	-3	85*	-5	96*	41*
CN(C)/C=C(\C#N)S(=O)(=O)c1ccccc1	-1	0	2	4	0	x	x
COCCN(CC(=O)Nc1cccc(C)c1)S(=O)(=O)c1ccc(S(=O)(=O)N2CCCC2)cc1	-1	0	-5	-5	-1	x	x
COc1ccc([C@H]2N[C@]3(CCCN(Cc4ccc(Br)cc4)C3=O)[C@H]3C(=O)N(Cc4ccccc4)C(=O)[C@@H]23)cc1	5	x	3	x	x	x	x
COc1ccc(-c2nnc(SCC(=O)N3c4ccccc4Sc4ccccc43)o2)cc1	-4	0	-1	35	-3	x	x
COC(=O)c1ccc2nc(NC(=O)CCS(=O)(=O)c3ccccc3)sc2c1	-4	3	12	91*	2	68*	27
CCc1nc(SCC(=O)N2c3ccccc3CC2C)c2c(C)c(C)sc2n1 (stereo not given)	0	1	-3	98*	0	93*	53*
Cc1ccc(CNC(=O)CSc2nc3c(sc4ccccc43)c(=O)n2CCCN2CCCC2)cc1	52	5	3	51*	1	48*	42*

High-throughput results (PubChem)
